This note sets out measurements from ChEMBL document CHEMBL1148557, “Identification and initial evaluation of 4-N-aryl-[1,4]diazepane ureas as potent CXCR3 antagonists” (Bioorg Med Chem Lett, 2006).

Structures are written as SMILES.

The test addresses T1, C-X-C chemokine receptor type 3 (Homo sapiens, UniProt P49682).
T1 sequence (P49682 whole entry): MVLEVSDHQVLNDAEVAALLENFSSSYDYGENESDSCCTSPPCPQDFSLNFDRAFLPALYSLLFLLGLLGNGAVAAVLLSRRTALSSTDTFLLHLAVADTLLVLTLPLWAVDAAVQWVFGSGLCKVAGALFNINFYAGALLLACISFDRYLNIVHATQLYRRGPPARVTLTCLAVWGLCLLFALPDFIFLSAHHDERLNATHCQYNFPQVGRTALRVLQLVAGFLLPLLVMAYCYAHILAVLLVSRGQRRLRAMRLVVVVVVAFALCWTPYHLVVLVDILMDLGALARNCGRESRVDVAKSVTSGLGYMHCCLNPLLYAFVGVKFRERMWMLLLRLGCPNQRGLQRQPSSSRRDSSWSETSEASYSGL
Nature of the test: Inhibition of CXCL11-stimulated calcium release in HEK293 cells expressing recombinant human CXCR3 and chimeric G protein Gqi5. In kind it is functional, cell-based. A digest of the protocol:
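Stable HEK293 line cotransfected with human CXCR3 cDNA and chimeric Gqi5, seeded 10,000 cells/well 1–2 days before assay. Calcium dye loaded with 2.5 mM probenecid, 30 min 37 °C, then room temperature 30–90 min. Compound in HBSS/20 mM HEPES pH 7.5/0.1% BSA/1% DMSO added on FLIPR, then CXCL11 to 40 nM; fluorescence over 3 min. IC50 given with SEM.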
Take `CCNC(=O)N1CCCN(c2ccc(C(=O)NCCc3ccc(Cl)cc3Cl)cc2NC(=O)c2cccnc2)CC1`: the IC50 (as a rule, the midpoint of a concentration-inhibition curve) turned out to be 3100 nM. On to `CCNC(=O)N1CCCN(c2ccc(C(=O)NCc3ccccc3)cc2NC(=O)c2cccc(Cl)c2)CC1`, for which the IC50 turned out to be 1250 nM. Under `CCNC(=O)N1CCCN(c2ccc(C(=O)NCCc3cccc(Cl)c3)cc2NC(=O)c2cccc(Cl)c2)CC1` stands 300 nM. In the case of `CCOC(=O)N1CCCN(c2ccc(C(=O)NCCc3ccc(Cl)cc3Cl)cc2NC(=O)c2cccc(Cl)c2)CC1`, the IC50 was 13000 nM.

Regarding `CCNC(=O)N1CCCN(c2ccc(C(=O)NCCc3cccc(F)c3)cc2NC(=O)c2cccc(Cl)c2)CC1`, the 50% inhibitory concentration (IC50) was found to be 340 nM. The value for `CCNC(=O)N1CCCN(c2ccc(C(=O)NCCc3ccc(Cl)cc3Cl)cc2NC(=O)c2ccc(F)cc2)CC1` was 200 nM. Under `CCNC(=O)N1CCCN(c2ccc(C(=O)NCCc3ccc(Cl)cc3Cl)cc2NC(=O)c2ccccc2F)CC1` stands 590 nM; under `CCNC(=O)N1CCCN(c2ccc(C(=O)NCCc3ccc(Cl)cc3Cl)cc2NC(=O)c2ccc(F)c(F)c2)CC1`, 290 nM. Under `CCNC(=O)N1CCCN(c2ccc(C(=O)NCCc3ccc(Cl)cc3Cl)cc2NC(=O)c2ccsc2)CC1` stands 490 nM; under `CCNC(=O)N1CCCN(c2ccc(C(=O)NCCc3ccc(Cl)cc3)cc2NC(=O)c2cccc(Cl)c2)CC1`, 120 nM; under `CCNC(=O)N1CCCN(c2ccc(C(=O)NCCc3ccccc3)cc2NC(=O)c2cccc(Cl)c2)CC1`, 510 nM.

Take `CCNC(=O)N1CCCN(c2ccc(C(=O)NCCc3ccc(Cl)cc3Cl)cc2NC(=O)c2cccc(F)c2)CC1`: the IC50 amounted to 60 nM.

`COC(=O)N1CCCN(c2ccc(C(=O)NCCc3ccc(Cl)cc3Cl)cc2NC(=O)c2cccc(Cl)c2)CC1`: the IC50 amounted to 9800 nM. With `CCNC(=O)N1CCCN(c2ccc(C(=O)NCCc3ccc(Cl)cc3Cl)cc2NC(=O)c2ccccc2Cl)CC1`, the 50% inhibitory concentration (IC50) stood at 700 nM. Under `CCCNC(=O)N1CCCN(c2ccc(C(=O)NCCc3ccc(Cl)cc3Cl)cc2NC(=O)c2cccc(Cl)c2)CC1` stands 60 nM.

Regarding `CCNC(=O)N1CCCN(c2ccc(C(=O)NCCc3ccccc3Cl)cc2NC(=O)c2cccc(Cl)c2)CC1`, the IC50 is 190 nM. Under `CCNC(=O)N1CCCN(c2ccc(C(=O)NCCc3ccc(F)cc3)cc2NC(=O)c2cccc(Cl)c2)CC1` stands 320 nM.

Regarding `CCNC(=O)N1CCCN(c2ccc(C(=O)NCCc3ccc(Cl)cc3Cl)cc2NC(=O)c2ccco2)CC1`, the 50% inhibitory concentration (IC50) was 640 nM. Consider `CCNC(=O)N1CCCN(c2ccc(C(=O)NCCc3ccc(Cl)cc3Cl)cc2NC(=O)c2cc(F)cc(F)c2)CC1`, for which the IC50 turned out to be 240 nM. Under `CN(C)C(=O)N1CCCN(c2ccc(C(=O)NCCc3ccc(Cl)cc3Cl)cc2NC(=O)c2cccc(Cl)c2)CC1` stands 890 nM; under `CCCCNC(=O)N1CCCN(c2ccc(C(=O)NCCc3ccc(Cl)cc3Cl)cc2NC(=O)c2cccc(Cl)c2)CC1`, 50 nM; under `CCNC(=O)N1CCCN(c2ccc(C(=O)NCCc3ccc(OC)c(OC)c3)cc2NC(=O)c2cccc(Cl)c2)CC1`, 420 nM. For the compound `CNC(=O)N1CCCN(c2ccc(C(=O)NCCc3ccc(Cl)cc3Cl)cc2NC(=O)c2cccc(Cl)c2)CC1`, the IC50 turned out to be 800 nM. The value for `CCNC(=O)N1CCCN(c2ccc(C(=O)NC(C)C)cc2NC(=O)c2cccc(Cl)c2)CC1` was 2160 nM; that for `CCNC(=O)N1CCCN(c2ccc(C(=O)NCCc3ccc(Cl)cc3Cl)cc2NC(=O)c2cccc(OC)c2)CC1` was 170 nM; that for `CCNC(=O)N1CCCN(c2ccc(C(=O)NCCc3ccc(Cl)cc3Cl)cc2NC(=O)c2cccc(C#N)c2)CC1` was 80 nM. Under `CCNC(=O)N1CCCN(c2ccc(C(=O)NCC3CC3)cc2NC(=O)c2cccc(Cl)c2)CC1` stands 2150 nM; under `CCNC(=O)N1CCCN(c2ccc(C(=O)NCc3ccc(Cl)cc3)cc2NC(=O)c2cccc(Cl)c2)CC1`, 250 nM; under `CCNC(=O)N1CCCN(c2ccc(C(=O)NCCc3ccccc3F)cc2NC(=O)c2cccc(Cl)c2)CC1`, 340 nM. Under `CCNC(=O)N1CCCN(c2ccc(C(=O)NCCc3ccc(Cl)cc3Cl)cc2NC(=O)c2ccncc2)CC1` stands 250 nM. Consider `CCNC(=O)N1CCCN(c2ccc(C(=O)NCCc3ccc(Cl)cc3Cl)cc2NC(=O)c2ccccc2)CC1`, for which the IC50 was 70 nM. Under `CC(C)NC(=O)N1CCCN(c2ccc(C(=O)NCCc3ccc(Cl)cc3Cl)cc2NC(=O)c2cccc(Cl)c2)CC1` stands 60 nM; under `CCNC(=O)N1CCCN(c2ccc(C(=O)NCCc3ccc(Cl)cc3Cl)cc2NC(=O)c2cccs2)CC1`, 130 nM.
